HUVEC prolif 384 = inhibitors of HUVEC proliferation, primary screen, cell-based, 384-well. viability, % at 10 µM (by protocol). CellTiter-Glo luminescence, 72 h; active compounds read low. AID 648, 2007. 86,000 compounds, 1.1% hits;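 active means viability at or below 30%; inactive means viability above 30%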;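 further: 100% = median luminescence of DMSO-only cell control wells on each plate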
PTEN del growth = growth suppression of PTEN-null HCT116, primary screen, cell-based, CellTiter-Glo; HCT116 PTEN-null viability, 60 h; active compounds read low; viability, % at 10 µM; 140,000 compounds, 1.2% hits; AID 827, 2007;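 active means viability at or below a set limit, 4 SD under the median of all tested compounds, cut at about 3.7% in these data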;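 further: PTEN knockout HCT116 line with beta catenin targeted HCT116 as companion control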
Lung fibro prol = antiproliferative effect on LL 47 fibroblasts – human, LL 47 cells, CellTiter-Glo luminescence, primary screen; LL 47 human lung fibroblast viability, ATP luminescence; active compounds read low; viability, % at 10 µM; 85,000 compounds, 1.1% hits; AID 719, 2007;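 active means viability at or below 50% in the single dose screen; inactive means viability above 50%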;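 further: compound exposure lasted 72 h before the ATP readout; 100% = median luminescence of untreated cell-only wells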
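Material: Human LL 47 lung fibroblast cells | Input: 1,150 cells/well | Buffer or medium: IMEM plus 15% FBS | Compound dosing: 0.1% DMSO in all compound wells | Times: Overnight cell rest, 72 h compound treatment at 37 °C | Signal: CellTiter-Glo luminescence measuring cellular ATP | Measure: % viability versus median cells-only luminescence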
H69AR inhibit = proliferation blockers of H69AR lung cancer cells, primary screen, cell-based, human, 86K library; H69AR lung tumor viability, ATP luminescence, 72 h; active compounds read low; viability, % at 10 µM; 85,000 compounds, 6% hits;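 active means viability at or below 40%; inactive means viability above 40%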;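 further: multidrug resistant small cell line overexpressing MRP-1 efflux transporter; 100% = mean luminescence of untreated control wells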
bCat KO growth = primary screen for growth suppressors in beta-catenin knockout HCT116 cells (colon tumor, human). HCT116 beta-catenin knockout viability, CellTiter-Glo, 60 h; active compounds read low. viability, % at 10 µM. 140,000 compounds, 1.5% hits;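 active means viability at or under a set limit, the compound median less 4 SD, cut at about 6% in these data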;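 further: 0% = Hyamine 1622 control at 20 µM and 100% = untreated cell control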
The depositor's hits bear a star; . = not tested or not shown. This excerpt belongs to a sample that is enriched for hits.

SMILES	HUVEC prolif 384	PTEN del growth	Lung fibro prol	H69AR inhibit	bCat KO growth
CCn1c(SCC(=O)OCC(=O)N2c3ccccc3NC(=O)C2(C)C)nnc1-c1ccco1	82	115	91	102	101
O=C(/C=C/c1ccc(Br)cc1)c1ccc(NC(=O)c2ccco2)cc1	.	2.1*	.	.	1.8*
Cc1ccc(S(=O)(=O)c2c(N)n(CCCO)c3nc4ccccc4nc23)cc1	87	81	96	83	87
Brc1cc(Br)c2ncnc(N3CCCCC3)c2c1	8.9*	10	16*	1.7*	5.8*
Cc1ccc(OCC(=O)NNC(=O)C(=O)N2CCCC2)c(C)c1	.	100	.	.	104
Nc1ccc(-c2cc(-c3ccc(N)cc3)nc(-c3ccccc3)n2)cc1	.	93	.	.	92
COc1ccc2cc(C(c3nnnn3Cc3ccccc3)N3CCCCCC3)c(=O)[nH]c2c1 (configuration not stated)	85	.	100	67	.
CCN(CC)c1ccc(NC(=O)c2ccccc2F)cc1	47	31	71	26*	33
Cc1oc(-c2cccc(Cl)c2)nc1CN1CCCC(C(=O)NCc2ccco2)C1 (configuration not stated)	76	82	90	60	66
CCCn1c(=O)c2ccccc2n2c(Sc3nnnn3-c3ccccc3)nnc12	94	48	97	33*	53
O=C1C=C(NCCN2CCOCC2)C(=O)c2cnccc21	.	1.9*	.	.	1.8*
COc1cc(N2CCCC2)c(OC)cc1/C=C(/C#N)c1cccc(F)c1	95	68	88	25*	72
CCN1CCCC1CN(Cc1cc2ccc(C)cc2[nH]c1=O)C(=S)Nc1cccc(OC)c1 (configuration not stated)	.	2.5*	.	.	3.5*
Cc1cccc(C(=O)N[C@H](C(=O)OCC(=O)NC2CCS(=O)(=O)C2)C(C)C)c1 (some centres not stated)	.	99	.	.	99
Nc1nc(-c2ccccc2)cc(-c2ccccc2O)n1	17*	17	81	42	17
Cc1ccc(Cn2c(=S)[nH]c3ccc(N4CCOCC4)cc3c2=O)o1	76	76	46*	5.8*	85
N#C/C(=C/c1ccc(N2CCOCC2)o1)c1nc2ccccc2[nH]1	51	81	76	23*	84
CC(C)CCNC(=O)c1cnn2c(C(F)(F)F)cc(-c3ccco3)nc12	86	59	97	56	66
CC1(C)Cc2c(cnn2-c2ccccc2)C(=O)/C1=N\NC(=O)c1ccccc1O	93	86	99	68	93
Cc1ccc(C)c(S(=O)(=O)NCc2ccc(C(=O)N3CCC(Cc4ccccc4)CC3)cc2)c1	60	63	99	36*	82
O=C(CC1CCCCC1)c1c(O)c2ccccc2oc1=O	3.2*	45	95	104	45
Cc1[nH][nH]c(=O)c1C(c1ccc(-c2ccc(Cl)cc2Cl)o1)c1c(C)[nH][nH]c1=O	.	89	.	.	93
Cn1nc(-c2ccc(Cl)cc2)nc2c(=O)n(C)c(=O)nc1-2	3.6*	86	32*	0.7*	80
Cc1ccc(C(=O)CCNc2ccc(Cl)cc2)o1	80	77	98	84	89
O=c1cc(-c2c(F)c(F)c(F)c(F)c2F)oc2ccccc12	.	.	.	.	2.2*
SMILES	HUVEC prolif 384	PTEN del growth	Lung fibro prol	H69AR inhibit	bCat KO growth
N/C(=N\OC(=O)Nc1ccc(Cl)cc1)c1ncc(C(F)(F)F)cc1Cl	67	84	106	32*	78
COC(=O)c1sc(NC(=O)c2cnccn2)c(C(=O)OC)c1C	77	.	88	40*	.
O=C(Nc1ccc2nc(-c3ccc(Br)o3)[nH]c2c1)c1ccco1	69	93	114	51	104
COc1ccc(/C=N/NC(=O)c2c(-c3ccccc3)noc2C)cc1	.	96	.	.	105
COC(=O)[C@@H]1[C@@H](C#N)C2(c3ccccc3-c3ccccc32)N(c2ccc(Cl)cc2)N1C#N	21*	87	40*	0.2*	95
Cc1c(NC(=O)C(C)Sc2nc3ccccc3c(=O)n2CCO)c(=O)n(-c2ccccc2)n1C (configuration not stated)	99	105	102	92	105
CCOC(=O)c1ccccc1NC(=O)c1n[nH]c(=O)c2ccccc12	.	3.1*	.	.	7
O=C(Nc1ccccc1)Nc1ccc2snnc2c1	53	66	101	13*	52
CCN(CC)S(=O)(=O)c1ccc2c(c1)nc(CCC(=O)Nc1cccc(C(F)(F)F)c1)n2CC	70	70	91	14*	72
O=P(COc1ccccc1)(c1ccccc1)c1ccccc1	.	108	.	.	104
O=C1C2=C(NC(=S)NC2c2ccc(Cl)cc2)NC(c2ccc(Cl)cc2)N1c1ccc(Cl)cc1 (configuration not stated)	7.6*	22	98	0.1*	13
O=C(C1CCCCC1)N1CCC(c2nc3c(nnn3Cc3ccccc3Cl)c(=O)[nH]2)CC1	64	.	89	39*	.
CCn1c2ccccc2c2nnc(SCc3ccccc3)nc21	90	68	89	61	76
COC(=O)Nc1ccc(S(=O)(=O)N2CCCc3ccccc32)cc1	51	15	53	18*	14
COC1=C(c2ccccc2)C(=O)c2ccccc2C1=O	.	2.0*	.	.	1.9*
Cc1ccc(Nc2ncccc2C(N)=O)cc1[N+](=O)[O-]	.	92	.	.	94
O=C1c2ccccc2-c2onc3c(Oc4ccccc4)cc(O)c1c23	63	77	89	25*	68
CCNC(=S)N/N=C(\C)c1ccc(N2CCOCC2)cc1	.	95	.	.	102
CC1(C)C2CC=C(/C=N/NC(=O)c3ccc(O)cc3)C1C2 (configuration not stated)	.	91	.	.	95
CC(CN1CCOCC1)OC(=O)c1ccc(Br)cc1 (configuration not stated)	49	2.4*	6.3*	0.6*	2.8*
Cc1ccc(C(=O)COC(=O)c2ccccc2NC(=O)c2ccccc2)cc1[N+](=O)[O-]	.	92	.	.	89
C=CCOn1c(C)c(C(C)=O)c2c3no[n+]([O-])c3ccc21	74	90	88	29*	88
CC(C)c1nn2c(=O)cc(O)nc2s1	.	107	.	.	99
Cc1cc(C(=O)N2CCN(c3cccc(Cl)c3)CC2)c(C)o1	58	35	73	16*	44
COC(=O)CSC1=C(C#N)C(c2cccc(F)c2)CC(=O)N1 (configuration not stated)	90	39	93	28*	40
COc1ccc(-c2cc(C(=O)N3CCN(c4ccccn4)CC3)c3ccccc3n2)cc1	59	30	93	16*	38
O=C(Nc1ccc(F)cc1)Nc1cc(OCC(F)(F)F)cc(OCC(F)(F)F)c1	.	3.7*	.	.	5.5*
CCOc1cc(C(=O)OCC(=O)Nc2cc(C)on2)cc(OCC)c1OCC	69	98	108	79	90
Cc1ccc(-n2nc(CN3CCOCC3)c(-c3ccccc3)c2N)c(C)c1	.	92	.	.	91
